Data published in ChEMBL document CHEMBL1138353, “Facile stereospecific synthesis and biological evaluation of (S)- and (R)-2-amino-2-methyl-4-[123I]iodo-3-(E)-butenoic acid for brain tumor imaging with single photon emission computerized tomography” (J Med Chem, 2007).

Legend:
Lung [1] = experiment: Biodistribution in 9L cells bearing Fischer 344 rat lung at 15 to 30 uCi, iv after 60 mins; format: ADME, organism-based; settings: in vivo, 1 h
Summary of the method: (§1)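 Male Fischer 344 rats (125–175 g) bearing intracranial 9L gliosarcoma implants; radioiodinated tracer (123I for S, 131I for R) purified in saline, given intravenously. Tissues harvested at 30, 60 or 120 min, radioactivity expressed as %ID/g (thyroid per organ). Groups: S study 5 rats per time; R study 5 at 30 min, 4 at 60 and 120 min.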

Testes [2] = experiment: Biodistribution in 9L cells bearing Fischer 344 rat testes at 15 to 30 uCi, iv after 60 mins; format: ADME, organism-based, Testis; settings: in vivo, 1 h; summary of the method: as §1
Brain [3] = experiment: Biodistribution in 9L cells bearing Fischer 344 rat brain at 15 to 30 uCi, iv after 60 mins; format: ADME, organism-based; settings: in vivo, 1 h; summary of the method: as §1
9L [4] = experiment: Drug uptake per 10^6 cells in rat 9L cells after 30 mins assessed as uptake inhibition in presence of 2-aminobicyclo[2.2.1]-heptane-2-carboxylic acid relative to control; format: ADME, cell-based; parameters: scale not given: the % may be the effect or the level left; settings: 0.5 h
Summary of the method: (§2)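 Cultured rat 9L gliosarcoma cells incubated 30 min with 131I-labelled tracer, with or without A-type inhibitor N-MeAIB or L-type inhibitor BCH. Uptake expressed as percent of initial dose per 1 × 10^6 cells, normalized for dose and cell number. Inhibition compared to control by one-way ANOVA; SD shown.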

Lung [5] = experiment: Biodistribution in 9L cells bearing Fischer 344 rat lung at 15 to 30 uCi, iv after 120 mins; format: ADME, organism-based; settings: in vivo, 2 h; summary of the method: as §1
Brain [6] = experiment: Biodistribution in 9L cells bearing Fischer 344 rat brain at 15 to 30 uCi, iv after 120 mins; format: ADME, organism-based; settings: in vivo, 2 h; summary of the method: as §1
Liver [7] = experiment: Biodistribution in 9L cells bearing Fischer 344 rat liver at 15 to 30 uCi, iv after 30 mins; format: ADME, organism-based; settings: in vivo, 0.5 h; summary of the method: as §1
Pancreas [8] = experiment: Biodistribution in 9L cells bearing Fischer 344 rat pancreas at 15 to 30 uCi, iv after 120 mins; format: ADME, organism-based; settings: in vivo, 2 h; summary of the method: as §1
Lung [9] = experiment: Biodistribution in 9L cells bearing Fischer 344 rat lung at 15 to 30 uCi, iv after 30 mins; format: ADME, organism-based; settings: in vivo, 0.5 h; summary of the method: as §1
Liver [10] = experiment: Biodistribution in 9L cells bearing Fischer 344 rat liver at 15 to 30 uCi, iv after 120 mins; format: ADME, organism-based; settings: in vivo, 2 h; summary of the method: as §1
Testes [11] = experiment: Biodistribution in 9L cells bearing Fischer 344 rat testes at 15 to 30 uCi, iv after 120 mins; format: ADME, organism-based, Testis; settings: in vivo, 2 h; summary of the method: as §1
Pancreas [12] = experiment: Biodistribution in 9L cells bearing Fischer 344 rat pancreas at 15 to 30 uCi, iv after 30 mins; format: ADME, organism-based; settings: in vivo, 0.5 h; summary of the method: as §1
Rattus norvegicus [13] = experiment: Biodistribution in 9L cells bearing Fischer 344 rat tumor at 15 to 30 uCi, iv after 120 mins; format: ADME, organism-based, Neoplasm; settings: in vivo, 2 h; summary of the method: as §1
Muscle tissue [14] = experiment: Biodistribution in 9L cells bearing Fischer 344 rat muscle at 15 to 30 uCi, iv after 30 mins; format: ADME, organism-based; settings: in vivo, 0.5 h; summary of the method: as §1
Nucleic Acid [15] = experiment: Ratio of drug level in tumor to brain in 9L cells bearing Fischer 344 rat at 15 to 30 uCi, iv after 120 mins; format: ADME, organism-based; settings: in vivo, 2 h
Summary of the method: (§3)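 Intracranial 9L gliosarcoma in male Fischer 344 rats (125–175 g). The 123I-labelled (S) or 131I-labelled (R) tracer was given iv in saline. Tumor and normal brain %ID/g were measured at 30, 60 or 120 min, and the ratio was taken from these. Groups were 5 per time for S, and 5/4/4 for R.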

Heart [16] = experiment: Biodistribution in 9L cells bearing Fischer 344 rat heart at 15 to 30 uCi, iv after 30 mins; format: ADME, organism-based; settings: in vivo, 0.5 h; summary of the method: as §1
Muscle tissue [17] = experiment: Biodistribution in 9L cells bearing Fischer 344 rat muscle at 15 to 30 uCi, iv after 60 mins; format: ADME, organism-based; settings: in vivo, 1 h; summary of the method: as §1
Kidney [18] = experiment: Biodistribution in 9L cells bearing Fischer 344 rat kidney at 15 to 30 uCi, iv after 120 mins; format: ADME, organism-based; settings: in vivo, 2 h; summary of the method: as §1
Blood [19] = experiment: Biodistribution in 9L cells bearing Fischer 344 rat blood at 15 to 30 uCi, iv after 30 mins; format: ADME, organism-based; settings: in vivo, 0.5 h; summary of the method: as §1
Pancreas [20] = experiment: Biodistribution in 9L cells bearing Fischer 344 rat pancreas at 15 to 30 uCi, iv after 60 mins; format: ADME, organism-based; settings: in vivo, 1 h; summary of the method: as §1
Brain [21] = experiment: Biodistribution in 9L cells bearing Fischer 344 rat brain at 15 to 30 uCi, iv after 30 mins; format: ADME, organism-based; settings: in vivo, 0.5 h; summary of the method: as §1
Nucleic Acid [22] = experiment: Ratio of drug level in tumor to brain in 9L cells bearing Fischer 344 rat at 15 to 30 uCi, iv after 60 mins; format: ADME, organism-based; settings: in vivo, 1 h; summary of the method: as §3
Heart [23] = experiment: Biodistribution in 9L cells bearing Fischer 344 rat heart at 15 to 30 uCi, iv after 120 mins; format: ADME, organism-based; settings: in vivo, 2 h; summary of the method: as §1
Bone [24] = experiment: Biodistribution in 9L cells bearing Fischer 344 rat bone at 15 to 30 uCi, iv after 30 mins; format: ADME, organism-based, Bone element; settings: in vivo, 0.5 h; summary of the method: as §1
Testes [25] = experiment: Biodistribution in 9L cells bearing Fischer 344 rat testes at 15 to 30 uCi, iv after 30 mins; format: ADME, organism-based, Testis; settings: in vivo, 0.5 h; summary of the method: as §1
Thyroid gland [26] = experiment: Biodistribution in 9L cells bearing Fischer 344 rat thyroid at 15 to 30 uCi, iv after 60 mins; format: ADME, organism-based; settings: in vivo, 1 h; summary of the method: as §1
Thyroid gland [27] = experiment: Biodistribution in 9L cells bearing Fischer 344 rat thyroid at 15 to 30 uCi, iv after 120 mins; format: ADME, organism-based; settings: in vivo, 2 h; summary of the method: as §1
Kidney [28] = experiment: Biodistribution in 9L cells bearing Fischer 344 rat kidney at 15 to 30 uCi, iv after 60 mins; format: ADME, organism-based; settings: in vivo, 1 h; summary of the method: as §1
Spleen [29] = experiment: Biodistribution in 9L cells bearing Fischer 344 rat spleen at 15 to 30 uCi, iv after 30 mins; format: ADME, organism-based; settings: in vivo, 0.5 h; summary of the method: as §1
Heart [30] = experiment: Biodistribution in 9L cells bearing Fischer 344 rat heart at 15 to 30 uCi, iv after 60 mins; format: ADME, organism-based; settings: in vivo, 1 h; summary of the method: as §1
Muscle tissue [31] = experiment: Biodistribution in 9L cells bearing Fischer 344 rat muscle at 15 to 30 uCi, iv after 120 mins; format: ADME, organism-based; settings: in vivo, 2 h; summary of the method: as §1
Blood [32] = experiment: Biodistribution in 9L cells bearing Fischer 344 rat blood at 15 to 30 uCi, iv after 60 mins; format: ADME, organism-based; settings: in vivo, 1 h; summary of the method: as §1
Nucleic Acid [33] = experiment: Ratio of drug level in tumor to brain in 9L cells bearing Fischer 344 rat at 15 to 30 uCi, iv after 30 mins; format: ADME, organism-based; settings: in vivo, 0.5 h; summary of the method: as §3
Blood [34] = experiment: Biodistribution in 9L cells bearing Fischer 344 rat blood at 15 to 30 uCi, iv after 120 mins; format: ADME, organism-based; settings: in vivo, 2 h; summary of the method: as §1
Bone [35] = experiment: Biodistribution in 9L cells bearing Fischer 344 rat bone at 15 to 30 uCi, iv after 60 mins; format: ADME, organism-based, Bone element; settings: in vivo, 1 h; summary of the method: as §1
Spleen [36] = experiment: Biodistribution in 9L cells bearing Fischer 344 rat spleen at 15 to 30 uCi, iv after 120 mins; format: ADME, organism-based; settings: in vivo, 2 h; summary of the method: as §1
Liver [37] = experiment: Biodistribution in 9L cells bearing Fischer 344 rat liver at 15 to 30 uCi, iv after 60 mins; format: ADME, organism-based; settings: in vivo, 1 h; summary of the method: as §1
Bone [38] = experiment: Biodistribution in 9L cells bearing Fischer 344 rat bone at 15 to 30 uCi, iv after 120 mins; format: ADME, organism-based, Bone element; settings: in vivo, 2 h; summary of the method: as §1
Rattus norvegicus [39] = experiment: Biodistribution in 9L cells bearing Fischer 344 rat tumor at 15 to 30 uCi, iv after 30 mins; format: ADME, organism-based, Neoplasm; settings: in vivo, 0.5 h; summary of the method: as §1
Spleen [40] = experiment: Biodistribution in 9L cells bearing Fischer 344 rat spleen at 15 to 30 uCi, iv after 60 mins; format: ADME, organism-based; settings: in vivo, 1 h; summary of the method: as §1
Thyroid gland [41] = experiment: Biodistribution in 9L cells bearing Fischer 344 rat thyroid at 15 to 30 uCi, iv after 30 mins; format: ADME, organism-based; settings: in vivo, 0.5 h; summary of the method: as §1
9L [42] = experiment: Drug uptake per 10^6 cells in rat 9L cells after 30 mins; format: ADME, cell-based; settings: 0.5 h; summary of the method: as §2
Kidney [43] = experiment: Biodistribution in 9L cells bearing Fischer 344 rat kidney at 15 to 30 uCi, iv after 30 mins; format: ADME, organism-based; settings: in vivo, 0.5 h; summary of the method: as §1
Rattus norvegicus [44] = experiment: Biodistribution in 9L cells bearing Fischer 344 rat tumor at 15 to 30 uCi, iv after 60 mins; format: ADME, organism-based, Neoplasm; settings: in vivo, 1 h; summary of the method: as §1

In the case of `C[C@@](N)(/C=C/[131I])C(=O)O`, the Drug uptake (Lung [1]) is reported as 0.65 % ID/g, the Drug uptake (Testes [2]) is reported as 0.26 % ID/g and the Drug uptake (Brain [3]) is reported as 0.066 % ID/g. The Activity (9L [4]) was 57%, the Drug uptake (Lung [5]) was 0.45 % ID/g and the Drug uptake (Brain [6]) was 0.051 % ID/g. For the same compound, the Drug uptake (Liver [7]) was 0.31 % ID/g, the Drug uptake (Pancreas [8]) was 0.78 % ID/g and the Drug uptake (Lung [9]) was 0.27 % ID/g. It also gave a Drug uptake (Liver [10]) of 0.37 % ID/g, a Drug uptake (Testes [11]) of 0.23 % ID/g and a Drug uptake (Pancreas [12]) of 1.21 % ID/g. The Drug uptake (Rattus norvegicus [13]) was 0.39 % ID/g, the Drug uptake (Muscle tissue [14]) was 0.26 % ID/g and the Ratio (Nucleic Acid [15]) was 7.6. It also gave a Drug uptake (Heart [16]) of 0.19 % ID/g, a Drug uptake (Muscle tissue [17]) of 0.4 % ID/g and a Drug uptake (Kidney [18]) of 1.76 % ID/g. For the same compound, the Drug uptake (Blood [19]) was 0.22 % ID/g, the Drug uptake (Pancreas [20]) was 1.86 % ID/g and the Drug uptake (Brain [21]) was 0.018 % ID/g. For the same compound, the Ratio (Nucleic Acid [22]) was 7.7, the Drug uptake (Heart [23]) was 0.34 % ID/g and the Drug uptake (Bone [24]) was 0.13 % ID/g. For the same compound, the Drug uptake (Testes [25]) was 0.09 % ID/g, the Drug uptake (Thyroid gland [26]) was 0.25 %ID/organ and the Drug uptake (Thyroid gland [27]) was 0.36 %ID/organ. The Drug uptake (Kidney [28]) was 3.43 % ID/g, the Drug uptake (Spleen [29]) was 0.3 % ID/g and the Drug uptake (Heart [30]) was 0.43 % ID/g. The Drug uptake (Muscle tissue [31]) was 0.26 % ID/g, the Drug uptake (Blood [32]) was 0.69 % ID/g and the Ratio (Nucleic Acid [33]) was 10. For the same compound, the Drug uptake (Blood [34]) was 0.56 % ID/g, the Drug uptake (Bone [35]) was 0.34 % ID/g and the Drug uptake (Spleen [36]) was 0.31 % ID/g. For the same compound, the Drug uptake (Liver [37]) was 0.6 % ID/g, the Drug uptake (Bone [38]) was 0.26 % ID/g and the Drug uptake (Rattus norvegicus [39]) was 0.19 % ID/g. It also gave a Drug uptake (Spleen [40]) of 0.5 % ID/g, a Drug uptake (Thyroid gland [41]) of 0.08 %ID/organ and a Drug uptake (9L [42]) of 0.07 %ID. It also gave a Drug uptake (Kidney [43]) of 2.91 % ID/g and a Drug uptake (Rattus norvegicus [44]) of 0.51 % ID/g.
